Test [1] is described as follows: Binding affinity to Escherichia coli N-terminal 6 his tagged BamA barrel domain (421 to 810 residues) assessed as dissociation constant measured after 15 mins by microscale thermophoresis analysis. The procedure, abridged:
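Microscale thermophoresis with E. coli BamA at 50 nM in 50 mM HEPES pH 7.6, 5 mM MgCl2, 0.05% Tween. Ligand stock was in water and diluted in HEPES buffer. It was tested from the highest soluble concentration, mostly 2 mM, in 1:1 serial dilution over 16 samples. A labeling/fluorescence pretest was run for each sample.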

Test [2] deals with Pseudomonas aeruginosa. Kind of test: Antibacterial activity against Pseudomonas aeruginosa PA14 DSM 19882 assessed as reduction in bacterial growth measured after 24 hrs. The following applies: PA14 DSM 19882, 24 h.
The test system of test [3] is Acinetobacter baumannii. Nature of the test: Antibacterial activity against Acinetobacter baumannii ATCC 17978 assessed as reduction in bacterial growth measured after 24 hrs. The test is classed as functional.
Test [4] relates to Pseudomonas aeruginosa. Nature of the test: Antibacterial activity against multidrug resistant Pseudomonas aeruginosa 84389 clinical isolate assessed as reduction in bacterial growth measured after 24 hrs. The class given is functional.
Test [5] relates to Acinetobacter baumannii. Nature of the test: Antibacterial activity against Acinetobacter baumannii NCTC 13301 assessed as reduction in bacterial growth measured after 24 hrs. The test is classed as functional.
Test [6] deals with Acinetobacter baumannii. Nature of the test: Antibacterial activity against Acinetobacter baumannii DSM-30007 assessed as reduction in bacterial growth measured after 24 hrs. The class given is functional.
Test [7] has as its system Pseudomonas aeruginosa. Nature of the test: Antibacterial activity against multidrug resistant Pseudomonas aeruginosa 83979 clinical isolate assessed as reduction in bacterial growth measured after 24 hrs. The test is classed as functional.

Each structure is given as a SMILES string. Converted amounts (≈) assume the structure as drawn.

Regarding `C[C@@H](O)[C@@H]1NC(=O)[C@H]2NC(=O)[C@H](CC(N)=O)NC(=O)[C@@H](N)Cc3c[nH]c4c(cccc34)O[C@@H]2c2c[nH]c3cc(ccc23)[C@H](CCCN)[C@@H](C(=O)N[C@@H](CCC(N)=O)C(=O)N[C@@H](Cc2c[nH]c3ccccc23)C(=O)O)NC1=O`, in test [1], the Kd is 2.2 µM.

For `N=C(N)NCCC[C@H](NC(=O)[C@H]1NC(=O)[C@H](CO)NC(=O)[C@H]2NC(=O)[C@H](CCC(N)=O)NC(=O)[C@@H](N)Cc3c[nH]c4c(cccc34)O[C@@H]2c2c[nH]c3cc(ccc23)[C@@H]1CCCN)C(=O)N[C@@H](Cc1c[nH]c2ccccc12)C(=O)O`, the minimum inhibitory concentration (MIC) in the test on Pseudomonas aeruginosa [2] was found to be 16 µg/mL (≈ 14.7 µM); in the test with Acinetobacter baumannii [3], 16 µg/mL (≈ 14.7 µM); in the test with Pseudomonas aeruginosa [4], 16 µg/mL (≈ 14.7 µM); in the test with Acinetobacter baumannii [5] it was 8 µg/mL (≈ 7.35 µM); in the test with Acinetobacter baumannii [6] it was 2 µg/mL (≈ 1.84 µM); in the test on Pseudomonas aeruginosa [7] it was 8 µg/mL (≈ 7.35 µM).

Regarding `C[C@@H](O)[C@@H]1NC(=O)[C@H]2NC(=O)[C@H](CC(=O)O)NC(=O)[C@@H](N)Cc3c[nH]c4c(cccc34)O[C@@H]2c2c[nH]c3cc(ccc23)[C@H](CCCN)[C@@H](C(=O)N[C@@H](CCCNC(=N)N)C(=O)N[C@@H](Cc2c[nH]c3ccccc23)C(=O)O)NC1=O`, in test [1], the dissociation constant (Kd) came out at 22.6 µM.
